Experimental data reported in paper PMC5352298 (Pharmacological research, 2016).
Where two headings read alike, the source gives them in different places.

How the values were obtained:
[1] = test system: mice (carrageenan induced paw edema); test: Carrageenan induced paw edema; format: in vivo, mouse
Method in brief: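 Male CF-1 mice (20–35 g), n=5 per group. Test compound, ibuprofen (100 mg/kg, positive control) or MC vehicle given i.p. 2 h before intraplantar 25 μl λ-carrageenan; an MC/saline group also included. Both paws measured by caliper at baseline and 0.5, 1, 2, 3, 4, 6, 8 and 24 h. % edema = thickness/baseline. Mean ± s.e.m.; Tukey test.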

[2] = test system: mice (acetic-acid induced abdominal constriction); settings: cited from earlier work
[3] = test system: rats with SNL neuropathy; test: Spinal nerve ligation; format: in vivo; settings: rat
Method in brief: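 Rats with pre-surgery threshold >15 g underwent L5–L6 spinal nerve ligation under ketamine/xylazine. Test compound at 40, 60 or 80 mg/kg i.p., MC vehicle, or MTMCD positive control, given 7, 14 and 21 days post-surgery. Latin-square design; experimenter blinded. Nine von Frey filaments (0.6–26 g); protected = no response to 15 g. TPE = earliest time of highest mean threshold.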

[4] = test system: rats with SNL neuropathy; settings: rat, same paradigm; cited from earlier work
[5] = test system: mice (formalin-induced paw licking); settings: same test; cited from earlier work
[6] = test system: mice (formalin-induced paw licking); test: Formalin test; format: in vivo, mouse; settings: for reduction of licking-time AUC vs control, acute phase: acute phase 0–10 min; for reduction of licking-time AUC vs control, inflammatory phase: inflammatory phase 10–40 min; for ID50 (dose reducing the nociceptive response by 50% compared to control), acute phase / ID50 (dose reducing the nociceptive response by 50% compared to control), inflammatory phase: i.p.
[7] = test system: mice (carrageenan induced heat hyperalgesia); test: Carrageenan test, heat hyperalgesia; format: in vivo, mouse; settings: for paw thickness an hour following administration: carrageenan injected paw
Method in brief: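 Mice acclimated 1 h on a 30°C plate, then 25 μl carrageenan (20 mg/ml in saline) s.c. into left hind plantar paw. Test compound (10–70 mg/kg), VPA (100 mg/kg) or 0.5% MC given i.p. 15 min before testing at 3 h; Sal/MC and Carr/MC controls; blinded. Radiant heat (35% intensity): flinch latency, mean of two readings 5 min apart, ipsilateral minus contralateral.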

[8] = test system: mice (acetic-acid induced abdominal constriction); test: Acetic acid-induced abdominal constriction; format: in vivo, mouse; settings: for protective index (PI), writhing test: TD50 vs ED50
[9] = test system: rat sciatic nerve; test: Sciatic nerve compound action potential; settings: 40 Hz
[10] = Pharmacokinetic study in mice; format: in vivo, mouse; settings: 80 mg/kg i.p.
Method in brief: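 Mice dosed 80 mg/kg i.p. (suspension in 0.5% MC), 4 per time point. Aortic blood collected after sacrifice at 0.25, 0.5, 1, 1.5, 2, 2.5 and 4 h. Heparinised plasma (3000g, 10 min) stored at −80°C. Chloroform extraction with N-methyl VCD internal standard, then GC/MS. Non-compartmental analysis: Cmax observed; CL/F = Dose/AUC; V/F = CL/F ÷ terminal slope.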

[11] = Pharmacokinetic study in rats; format: in vivo, rat; settings: 80 mg/kg i.p.
Method in brief: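 Rats given 80 mg/kg i.p. in 0.5% MC, four animals per time point. Cardiac-puncture blood (5 ml) taken at sacrifice at 0.25, 0.5, 1, 1.5, 2 and 4 h. Plasma (3000g, 10 min) held at −80°C, chloroform-extracted with N-methyl VCD internal standard and assayed by GC/MS. Non-compartmental: observed Cmax, CL/F = Dose/AUC, V/F = CL/F divided by terminal slope.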

[12] = rats, 60 mg/kg, multisol solution, previous study; cited from earlier work
[13] = test system: mice; settings: mouse, in vivo, ip; cited from earlier work
[14] = sedation for the first 15 minutes after dosing

For `CC(C)Cc1ccc(C(C)C(=O)O)cc1` (stereo not drawn) [Ibuprofen, reference compound], the “percent paw thickness following carrageenan injection” value ([1]; 100 mg/kg i.p., significant after 4 hours (p<0.05)) is listed as “decreased percent paw thickness” and the “ED50 in the writhing model” value [2] is listed as 33 mg/kg.
For `CNC(=O)CC1C(C)(C)C1(C)C` [MTMCD, N-methyl tetramethylcyclopropyl acetamide, reference compound], the “antiallodynic effect vs MC (positive control)” value ([3]; 80 mg/kg i.p.) was “antiallodynic effect significantly different than MC”.
In the case of `NCC1(CC(=O)O)CCCCC1` [gabapentin], the “ED50 (antiallodynic, SNL model)” value [4] is given as 32 mg/kg.
In the case of `COc1ccc2c3c1O[C@H]1[C@@H](O)C=C[C@H]4[C@@H](C2)N(C)CC[C@@]341` [codeine], the “potency (effective dose) in the formalin test” value (“potency (effective dose)” below) [5] is given as 25 to 50 mg/kg.
In the case of `CC(=O)Oc1ccccc1C(=O)O` [aspirin], the “ED50 in the writhing model” value [2] is listed as 82 to 228 mg/kg.
For `CCCC(C(N)=O)C(C)CC` (stereo not drawn) [SPD, sec-Butylpropylacetamide], the “tactile allodynia compared to control” value ([3]; 60 and 80 mg/kg i.p., p<0.05) was “significantly reduced tactile allodynia”, the “time to peak antiallodynic effect (TPE)” value ([3]; i.p.) was 60 min and the “ED50 (antiallodynic, SNL model)” value ([3]; i.p., at TPE (60 min), 95% CI of 9–61 mg/kg) was 49 mg/kg. The “potency (effective dose)” value ([6]; mice) was 70 mg/kg, the “reduction of licking-time AUC vs control, acute phase” value ([6]; mice, 70 mg/kg i.p.) was 55% and the “reduction of licking-time AUC vs control, inflammatory phase” value ([6]; mice, 70 mg/kg i.p.) was 74%. For the same compound, the “ID50 (dose reducing the nociceptive response by 50% compared to control), acute phase” value ([6]; mice) was 39 mg/kg, the “ID50 (dose reducing the nociceptive response by 50% compared to control), inflammatory phase” value ([6]; mice) was 40 mg/kg and the “protective index (PI), formalin test” value ([6]; ratio between ID50 and TD50, TD50 from White et al., 2012) was 2.2. For the same compound, the “heat hyperalgesia, normalized mean withdrawal time vs Carr/MC” value ([7]; 70 mg/kg i.p.) was “statistically different from the Carr/MC group”, the “paw thickness an hour following administration” value [7] was “Neither SPD nor VPA decreased paw thickness” and the “ED50 in the carrageenan model (heat hyperalgesia)” value ([7]; i.p., at TPE, 95% CI 29.3–110) was 49 mg/kg. For the same compound, the “percent paw thickness up to 24 hours following carrageenan injection” value ([1]; 70 mg/kg i.p.) was “did not decrease percent paw thickness”, the “protective index (PI), writhing test” value [8] was 2.2 and the “mean number of writhes” value ([8]; mice, 30, 50 and 70 mg/kg i.p., p<0.001) was “significantly reduced”. For the same compound, the “dose of maximum efficacy in the writhing test” value ([8]; mice, i.p.) was 30 mg/kg, the “ED50 in the writhing test” value ([8]; mice, i.p., 95% CI 24.3–67 mg/kg (SPD), 18–61mg/kg (VPA)) was 40 mg/kg and the “ratio between last and first CAP (Δf), phasic stimulation” value ([9]; 3mM, baseline 96.5%) was 96%. For the same compound, the “PAR of the first and last CAP normalized to baseline, phasic stimulation” value ([9]; 3mM, baseline 100%) was 90%, the CL/F [10] was 28.3 mL/min/kg and the “peak plasma concentration (Cmax)” value [10] was 77.2 µg/mL. For the same compound, the volume of distribution [10] was 0.9 L/kg, the signs of toxicity [10, 14] was “not associated with any signs of toxicity except sedation” and the CL/F [11] was 15 mL/min/kg. For the same compound, the “peak plasma concentration (Cmax)” value [11] was 66.2 µg/mL, the volume of distribution [11] was 1.1 L/kg and the signs of toxicity [11, 14] was “not associated with any signs of toxicity except sedation”. For the same compound, the CL/F [12] was 1.9.
For `CCCC(CCC)C(=O)O` [VPA, valproic acid, reference compound], the licking time ([6]; mice, 70 mg/kg i.p.) was “unable to reduce the licking time significantly”, the licking time ([6]; mice, 100 mg/kg i.p.) was “showed reduction in only one of the two phases evaluated” and the “reduction of licking-time AUC vs control, acute phase” value ([6]; mice, 300 mg/kg i.p.) was 46%. The “reduction of licking-time AUC vs control, inflammatory phase” value ([6]; mice, 300 mg/kg i.p.) was 75%, the “ID50 (dose reducing the nociceptive response by 50% compared to control), acute phase” value ([6]; mice) was 136 mg/kg and the “ID50 (dose reducing the nociceptive response by 50% compared to control), inflammatory phase” value ([6]; mice) was 113 mg/kg. For the same compound, the “heat hyperalgesia vs Carr/MC” value ([7]; 100 mg/kg i.p.) was “not able to reduce heat hyperalgesia”, the “paw thickness an hour following administration” value [7] was “Neither SPD nor VPA decreased paw thickness” and the ED50 ([8]; Mus musculus, ip, read-out: ED50 in the writhing test) was 44 mg/kg. The “protective index (PI), writhing test” value [8] was 8.8, the number of writhes ([8]; mice, 50 and 100 mg/kg i.p.) was “significantly reduced the number of writhes” and the “ED50 (antiallodynic, SNL model)” value [4] was 269 mg/kg. The TD50 [13] was 391 mg/kg.
In the case of `CN1CC[C@]23c4c5ccc(O)c4O[C@H]2[C@@H](O)C=C[C@H]3[C@H]1C5` [morphine], the “potency (effective dose)” value [5] is given as 5 to 10 mg/kg.
For `CN1C(C(=O)Nc2ccccn2)=C(O)c2ccccc2S1(=O)=O` [piroxicam], the “ED50 in the writhing model” value [2] is listed as 100 mg/kg.
With `CCN(CC)CC(=O)Nc1c(C)cccc1C` [lidocaine, Lidocaine, reference compound] the “PAR of the first CAP normalized to baseline, phasic stimulation” value ([9]; 1mM, baseline 100%) was 22.5% and the “PAR of the last CAP normalized to baseline, phasic stimulation” value ([9]; 1mM, baseline 100%) was 14.7%.
